# Measurements gathered from unrelated publications.
# Compare with care: the assays were run in different laboratories.
# Target: Mitogen-activated protein kinase kinase kinase 1 (MAP3K1, Homo sapiens, UniProt Q13233)
Compound,assay,setting,remaining binding [%]
c1cnn2ncc(-c3ccnc(N4CCC45COC5)n3)c2c1,binding,1 µM,76
Nc1ncc2c(n1)-c1c([nH]c3ccc(C#CC4CC4)cc13)CCCC2,"binding, competition with immobilised ligand",1 µM,97
CN(C)c1nccc(-c2cnn3ncccc23)n1,binding,1 µM,91
COc1cnc(Nc2cccc(S(N)(=O)=O)c2)nc1N1CCN(c2ccccc2)CC1,"binding, competition with immobilised ligand",1 µM,100
O=C(c1ccc(Nc2ncc(Cl)c(-c3cc4ccccc4s3)n2)cc1)N1CCC(N2CCCC2)CC1,"binding, competition with immobilised ligand",1 µM,79
CNC(=O)Nc1ccc2c(c1)CC[C@@]21OC(=O)N(CC(=O)N(Cc2ccc(F)cc2)[C@@H](C)C(F)(F)F)C1=O,"cell-free assay, competition with immobilised ligand",1 µM,68
CN(C)c1nccc(-c2cnc3ncccn23)n1,binding,1 µM,100
CS(=O)(=O)N1CCCC(NC(=O)[C@H](CCC2CCCCC2)NC(=O)c2ccc(CNc3ncnc4c3nnn4-c3ccccc3)cc2)C1 (stereo partly shown),"cell-free assay, competition with immobilised ligand",0.1 µM,81
C=CC(=O)N1CCC(C(=O)NCC(=O)N2CCN(c3nc(-c4cnc(N)nc4C(F)F)nc(N4CCOCC4)n3)CC2)CC1,"binding, competition with immobilised ligand",1 µM,93
N[C@H]1CCN(c2nccc(-c3cnn4ncccc34)n2)C1,binding,1 µM,98
O=C(c1ccc(Nc2nccc(-c3cc4ccccc4s3)n2)cc1)N1CCC(N2CCCC2)CC1,"binding, competition with immobilised ligand",1 µM,98
O=C(N1CCS(=O)(=O)CC1)N1C[C@H](c2ccc(OC(F)(F)F)cc2)C[C@H](c2nc(C3CC3)no2)C1,"cell-free assay, competition with immobilised ligand",1 µM,100
COc1ccnn2ncc(-c3ccnc(N(C)C)n3)c12,binding,1 µM,100
O=C(NCC1CCOCC1)c1n[nH]cc1NC(=O)c1c(F)cccc1F,"binding, competition with immobilised ligand",1 µM,75
CNC(=O)Nc1ccc2c(c1)[C@@]1(CC2)OC(=O)N(CC(=O)N(Cc2ccc(F)cc2)[C@@H](C)C(F)(F)F)C1=O,"cell-free assay, competition with immobilised ligand",1 µM,95
O=C(NCCCN1CCOCC1)c1ccc(Nc2nccc(-c3cc4ccccc4s3)n2)cc1,"binding, competition with immobilised ligand",1 µM,92
c1cncc(-c2cccc(Nc3nccc(NC4CCCCC4)n3)c2)c1,"binding, competition with immobilised ligand",10 µM,79
COc1ncc2cc3ccccc3nc2c1C#N,"cell-free assay, competition with immobilised ligand",5 µM,99
C[C@H](NC(=O)c1cnc2n1[C@](C)(Cc1ccc(C#N)cc1)C(=O)N2c1cc(Cl)c(F)c(Cl)c1)C(=O)NC1(c2ccccn2)CC1,"cell-free assay, competition with immobilised ligand",1 µM,100
C[C@@H]1CCN(c2nccc(-c3cnn4ncccc34)n2)C1,binding,1 µM,85
COc1ccc2c(c1)O[C@@H](c1ccc(OC)c(OC)c1)C[C@H]2NC(=O)C1(c2ccc3c(c2)OC(F)(F)O3)CC1,"cell-free assay, competition with immobilised ligand",1 µM,77
CN(C)c1ncc(F)c(-c2cnn3ncccc23)n1,binding,1 µM,80
